The values that follow come from ChEMBL document CHEMBL1148650, “Synthesis and pharmacological evaluation of novel nitrobenzenic thromboxane modulators as antiplatelet agents acting on both the alpha and beta isoforms of the human thromboxane receptor” (J Med Chem, 2006).

Experiment [1] has as its target T1, Thromboxane A2 receptor (Homo sapiens) (UniProt P21731).
T1 sequence (whole entry): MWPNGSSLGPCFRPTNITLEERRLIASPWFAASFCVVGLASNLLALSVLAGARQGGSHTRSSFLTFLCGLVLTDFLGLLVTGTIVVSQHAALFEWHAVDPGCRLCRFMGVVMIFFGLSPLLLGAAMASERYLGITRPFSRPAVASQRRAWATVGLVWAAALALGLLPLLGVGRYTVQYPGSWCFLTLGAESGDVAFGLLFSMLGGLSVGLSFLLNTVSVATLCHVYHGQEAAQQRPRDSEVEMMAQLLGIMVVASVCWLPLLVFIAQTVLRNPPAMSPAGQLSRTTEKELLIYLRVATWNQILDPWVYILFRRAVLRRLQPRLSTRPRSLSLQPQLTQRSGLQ
The experiment can be described thus: Displacement of [3H]SQ29,548 from TPalpha receptor (short isoform) expressed in COS7 cells at 1 uM. It is filed as cell-based. The conditions noted are these: COS-7.

Experiment [2] concerns the target T1, Thromboxane A2 receptor (Homo sapiens). The experiment can be described thus: Displacement of [3H]SQ-29548 from TPbeta receptor (long isoform) expressed in COS7 cells at 1 uM. Format: cell-based. The conditions noted are these: COS-7.
The target is the same in experiment [3]. Briefly: Displacement of [3H]SQ-29548 from TPbeta receptor (long isoform) expressed in COS7 cells at 1 nM. The conditions noted are these: COS-7.
The target is the same in experiment [4]. The experiment can be described thus: Selectivity index, IC50 for TPalpha/IC50 for TPbeta in COS7 cells. It is filed as cell-based. The conditions noted are these: COS-7. In a few lines:
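Binding used 5 × 10^5 cells in 25 mM HEPES/125 mM NaCl/10 µM indomethacin, pH 7.4, with 10 nM [3H]SQ29,548 and compound at 10^-6 to 10^-11 M, in triplicate, for 30 min at 37 °C. Nonspecific binding: 10 µM unlabeled SQ29,548. Bound ligand was counted after filtration. Index = IC50 TPα/IC50 TPβ.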

Experiment [5] has as its target T2, Thromboxane A2 receptor (Homo sapiens, UniProt P21731).
T2 sequence (P21731 whole entry): T1 sequence (whole entry)
The experiment can be described thus: Activity at TPalpha (short isoform) receptor expressed in HEK293 cells assessed as ability to antagonize U46619-mediated calcium ion mobilization. Format: functional, cell-based. In a few lines: (§1)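 HEK293 cells stably overexpressing human TPα or TPβ. Cells were loaded 1 h with Fluo-4/AM (5 µg/mL) and washed in Krebs-HEPES pH 7.4 (150 000 cells/well). Compound (10^-5 to 10^-8 M final) was added 10 min before 1 µM U46619. Fluo-4 signal was calibrated by Triton X-100 and then EGTA (Kd 385 nM) for [Ca2+]i. IC50 is the concentration halving the [Ca2+]i rise.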

Experiment [6] deals with T2, Thromboxane A2 receptor. Briefly: Activity at TPbeta (long isoform) receptor expressed in HEK293 cells assessed as ability to antagonize U46619-mediated calcium ion mobilization. It is filed as functional, cell-based. In a few lines:
as §1

The target in experiment [7] is T1, Thromboxane A2 receptor (Homo sapiens). The experiment can be described thus: Displacement of [3H]SQ29,548 from TPalpha receptor (short isoform) expressed in COS7 cells at 1 nM. Particulars: COS-7.
Experiment [8] has the same target. The experiment can be described thus: Selectivity index, IC50 for TPalpha/IC50 for TPbeta in HEK293 cells. Format: functional, cell-based. A digest of the protocol:
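Ratio of IC50 TPα to IC50 TPβ, both from the calcium assay in stably transfected HEK293 cells. Fluo-4-loaded cells were preincubated 10 min with compound (10^-5 to 10^-8 M), then stimulated with 1 µM U46619. IC50 is the concentration inhibiting 50% of the [Ca2+]i rise.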

In experiment [9] the target is T2, Thromboxane A2 receptor. The experiment can be described thus: Displacement of [3H]SQ29,548 from TPalpha receptor (short isoform) expressed in COS7 cells.
Experiment [10] addresses T2, Thromboxane A2 receptor. Briefly: Displacement of [3H]SQ-29548 from TPbeta receptor (long isoform) expressed in COS7 cells.

For the compound `CCC(C)NC(=O)NS(=O)(=O)c1cc([N+](=O)[O-])ccc1Nc1c(C)cccc1C` (centres undefined), the values for the Activity in [1] and in [2] were 48.4% and 42.5%, respectively.
For the compound `CCC(C)NC(=O)NS(=O)(=O)c1cc([N+](=O)[O-])ccc1Nc1ccc(C)cc1` (centres undefined), the Activity stood at 40.7% in [1] and 40.4% in experiment [2].
With `CCCCCNC(=O)NS(=O)(=O)c1cc([N+](=O)[O-])ccc1Nc1ccc(C)cc1`, the Activity in experiment [3] turned out to be 34.2%; in [7], 39.6%. For the same compound, the Ratio IC50 in experiment [4] stood at 0.75; in [8] it was 3.69. Besides, the IC50 was 50 nM on Thromboxane A2 receptor [5], 13.6 nM at Thromboxane A2 receptor [6], 2.65 nM on Thromboxane A2 receptor [9] and 3.53 nM at Thromboxane A2 receptor [10].
For `Cc1cccc(C)c1Nc1ccc([N+](=O)[O-])cc1S(=O)(=O)NC(=O)NC(C)(C)C`, the Activity in [3] came to 46.3%; in experiment [7], 46.4%. In addition, the Ratio IC50 in experiment [4] is 1.4; in experiment [8] it was 1.85. Moreover, the IC50 on Thromboxane A2 receptor [5] amounted to 56.9 nM; at Thromboxane A2 receptor [6], 30.8 nM; at Thromboxane A2 receptor [9], 0.78 nM; on Thromboxane A2 receptor [10], 0.56 nM.
As for `CCCCCCCNC(=O)NS(=O)(=O)c1cc([N+](=O)[O-])ccc1NC1CCCCC1`, the Activity turned out to be 36.4% in experiment [3] and 29.5% in experiment [7]. Besides, the Ratio IC50 in [4] stood at 0.93; in experiment [8], 1.67. Besides, the IC50 turned out to be 92.9 nM on Thromboxane A2 receptor [5], 55.5 nM on Thromboxane A2 receptor [6], 2.5 nM at Thromboxane A2 receptor [9] and 2.68 nM on Thromboxane A2 receptor [10].
For `Cc1ccc(Nc2ccc([N+](=O)[O-])cc2S(=O)(=O)NC(=O)NC(C)(C)C)cc1`, the Activity in [3] came to 53.6%; in experiment [7], 49.5%. For the same compound, the Ratio IC50 in experiment [4] is 1.35; in [8], 6.01. Besides, the IC50 at Thromboxane A2 receptor [5] was 319 nM; at Thromboxane A2 receptor [6] it was 53.1 nM; on Thromboxane A2 receptor [9], 1.05 nM; at Thromboxane A2 receptor [10], 0.78 nM.
On to `CCCCCCNC(=O)NS(=O)(=O)c1cc([N+](=O)[O-])ccc1NC1CCCCC1`, for which the Activity in [3] is 42.5%; in [7], 44.2%. Besides, the Ratio IC50 in [4] was found to be 0.67; in [8] it was 1.76. Besides, the IC50 worked out at 81.2 nM on Thromboxane A2 receptor [5], 46.2 nM at Thromboxane A2 receptor [6], 0.71 nM at Thromboxane A2 receptor [9] and 1.07 nM on Thromboxane A2 receptor [10].
